For one compound, Activity, inhibition and IC50 results are on record in ChEMBL document CHEMBL5038571, “Design and Synthesis of EZH2-Based PROTACs to Degrade the PRC2 Complex for Targeting the Noncatalytic Activity of EZH2” (J Med Chem, 2021).

What is called pIC50 is the IC50 on a negative log10 scale, so that one unit is a factor of ten.

pIC50: −log10 of the molar value. Activity calls are given as the source filed them. The rule behind the calls is not given here.

Assay [1] has as its target T1, Protein cereblon/Histone-lysine N-methyltransferase EZH2 (Homo sapiens) (UniProt Q15910+Q96SW2). The experiment in a line: PROTAC activity at CRBN E3 ligase/EZH2 in PRC2 complex in human WSUDLCL2 cells assessed as downregulation of RbAp48 expression at 1 uM pretreated with MG-132 for 4 hrs followed by compound addition and measured after 48 hrs by Western blot analysis. Format: cell-based. The essentials:
(§1)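 WSU-DLCL-2 cells pretreated 4 h with the named inhibitor, then compound added and incubated a further 48 h. EZH2, SUZ12, EED and RbAp48 measured by western blot (nitrocellulose transfer, skim-milk block, primary antibody overnight at 4 °C, chemiluminescent detection).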
(In general: Immunoblotting shows a protein as a band on a membrane.)

For assay [2], the target named is T1, Protein cereblon/Histone-lysine N-methyltransferase EZH2 (Homo sapiens). The experiment in a line: PROTAC activity at CRBN E3 ligase/EZH2 in PRC2 complex in human WSUDLCL2 cells assessed as downregulation of SUZ12 expression at 1 uM pretreated with lenalidomide for 4 hrs followed by compound addition and measured after 48 hrs by Western blot analysis. Format: cell-based. The essentials: as §1

For assay [3], the system named is WSUDLCL2. The experiment in a line: Effect on Histone H3 methylation in human WSUDLCL2 cells assessed as reduction in H3K27me1 levels at upto 10 uM incubated for 48 hrs by Western blot analysis. Format: functional, cell-based. The settings on record: dose microM <=10, time 48.0 hrs. The essentials:
(§2)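 Lysates run on SDS-PAGE and transferred to nitrocellulose. Membranes blocked with 5% skim milk for 2 h, primary antibody applied overnight at 4 °C, then secondary antibody and chemiluminescent detection of histone H3 methylation marks.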

Assay [4] deals with T1, Protein cereblon/Histone-lysine N-methyltransferase EZH2 (Homo sapiens). The experiment in a line: PROTAC activity at CRBN E3 ligase/EZH2 in PRC2 complex in human WSUDLCL2 cells assessed as induction of EED degradation at 10 uM incubated for 48 hrs by Western blot analysis. Format: cell-based.
For assay [5] the target is unchanged. The experiment in a line: PROTAC activity at CRBN E3 ligase/EZH2 in PRC2 complex in human SU-DHL-6 cells assessed as induction of EED degradation by measuring reduction in EED protein level at 1 uM incubated for 48 hrs by Western blot analysis. Format: cell-based. The essentials:
(§3)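 Cells cultured in DMEM or RPMI 1640 with 10% FBS and 1% penicillin-streptomycin, 37 °C, 5% CO2; exposed to 1 μM compound for 48 h. Lysates run on SDS-PAGE and transferred to nitrocellulose. Blocked 2 h in 5% skim milk, primary antibody overnight at 4 °C, then secondary antibody. Chemiluminescent detection of PRC2 subunits and H3K27me3.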

Assay [6] has as its system WSUDLCL2. The experiment in a line: Inhibition of PRC2 in human WSUDLCL2 cells assessed as suppression H3K27 trimethylation at 10 uM incubated for 48 hrs by Western blot analysis. Format: cell-based. The essentials:
as §2

Another assay has as its system A549. The experiment in a line: Upregulation of […] mRNA expression in human […] cells at 5 uM incubated for 48 hrs by qRT-PCR analysis. Format: functional, cell-based. The essentials:
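A549 cells treated 48 h. Trizol RNA extraction, reverse transcription, SYBR qPCR (95 °C 30 s; 40 cycles of 95 °C 6 s, 60 °C 20 s). mRNA normalized to DMSO-treated cells; mean ± SD of three independent experiments.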
Background: In qPCR the cycle at which signal appears reflects the starting amount.

The subject of the next assay is NCI-H1299. The experiment in a line: Antiproliferative activity against EZH2-knockdown human NCI-H1299 cells assessed as inhibition of cell growth at 10 uM treated for 9 days by optical microscopic analysis. Format: functional, cell-based. The conditions noted are these: time 9.0 day. The essentials: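 Cells seeded at 5 × 10³ per well, grown 24 h, then exposed to compound at 10 μM for 9 days with medium refreshed. Cells were photographed and counted on days 1, 3, 5, 7 and 9. For lines 1-2, EZH2-targeting or control shRNA was induced in the cells. Mean SD of three independent experiments; t-test against control.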

The target of assay [7] is T1, Protein cereblon/Histone-lysine N-methyltransferase EZH2 (Homo sapiens). The experiment in a line: PROTAC activity at CRBN E3 ligase/EZH2 in PRC2 complex in human SU-DHL-6 cells assessed as induction of RbAp48 degradation by measuring reduction in RbAp48 protein level at 1 uM incubated for 48 hrs by Western blot analysis. Format: cell-based. The essentials:
as §3

The target is the same in assay [8]. The experiment in a line: PROTAC activity at CRBN E3 ligase/EZH2 in PRC2 complex in human DU-145 cells assessed as induction of RbAp48 degradation by measuring reduction in RbAp48 protein level at 1 uM incubated for 48 hrs by Western blot analysis. Format: cell-based. The essentials: (§4)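 Cancer cell lines exposed to 1 μM compound for 48 h. Lysates immunoblotted (SDS-PAGE, nitrocellulose, 5% milk block, primary antibody overnight at 4 °C) for EZH2, SUZ12, EED, RbAp48 and H3K27me3. Bands quantified by densitometry and normalized to GAPDH.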

Assay [9] concerns WSUDLCL2. The experiment in a line: Antiproliferative activity against human WSUDLCL2 cells harboring EZH2-Y641F mutant assessed as inhibition of cell growth incubated for 3 to 7 days by optical microscopic analysis (Rvb= 4.92 uM). Format: functional, cell-based.
For the next assay, the system named is MDA-MB-468. The experiment in a line: Downregulation of CEP76 mRNA expression in human MDA-MB-468 cells at 10 uM incubated for 48 hrs by qRT-PCR analysis. Format: functional, cell-based. The essentials:
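Cells treated 48 h. Total RNA extracted with Trizol, reverse-transcribed, and SYBR RT-qPCR run: 95 °C 30 s, then 40 cycles of 95 °C 6 s and 60 °C 20 s. mRNA normalized to the DMSO-treated group. Mean SD of three independent experiments, t-test versus DMSO.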

For assay [10], the target named is Polycomb protein EED (Homo sapiens) (UniProt O75530). The experiment in a line: Binding affinity to EED in human WSUDLCL2 cells assessed as thermal stability by measuring shift in temperature at 60 uM pretreated with proteasome inhibitor MG132 for 1 hr followed by compound addition incubated for 2 hrs by cellular thermal shift based Western blot analysis. Format: cell-based. The essentials:
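Cellular thermal shift: cells suspended at 1.5 × 10⁶/mL and pretreated with MG-132 (5 μM, 1 h), then given 60 μM compound for 2 h with a DMSO control. Cells were lysed in RIPA with cocktail for 1 h. Supernatant aliquots were heated 6 min at 45, 48, 51, 54, 57 and 60 °C and centrifuged 15 min. Soluble protein was immunoblotted; bands quantified by densitometry; three independent experiments.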

Assay [11] deals with T1, Protein cereblon/Histone-lysine N-methyltransferase EZH2 (Homo sapiens). The experiment in a line: PROTAC activity at CRBN E3 ligase/EZH2 in PRC2 complex in human DU-145 cells assessed as induction of SUZ12 degradation by measuring reduction in SUZ12 protein level at 1 uM incubated for 48 hrs by Western blot analysis. Format: cell-based. The essentials: as §4
Assay [12] has the same target. The experiment in a line: PROTAC activity at CRBN E3 ligase/EZH2 in PRC2 complex in human WSUDLCL2 cells assessed as induction of RbAp48 degradation at 1 uM measured up to 2 hrs by Western blot analysis. Format: cell-based. The conditions noted are these: time hrs <=2.
The test system of assay [13] is WSUDLCL2. The experiment in a line: Antiproliferative activity against human WSUDLCL2 cells harboring EZH2-Y641F mutant assessed as inhibition of cell growth at 10 uM incubated for 9 days by optical microscopic analysis. Format: functional, cell-based. The conditions noted are these: time 9.0 day. The essentials: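 WSU-DLCL-2 cells seeded at 5 × 10³ per well, incubated 24 h, then exposed to 10 μM compound for 9 days with medium refreshed. Cells photographed and counted on days 1, 3, 5, 7 and 9. Mean SD of three independent experiments, t-test versus DMSO.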

The target in assay [14] is T1, Protein cereblon/Histone-lysine N-methyltransferase EZH2 (Homo sapiens). The experiment in a line: PROTAC activity at CRBN E3 ligase/EZH2 in PRC2 complex in human A2780 cells assessed as induction of EZH2 degradation by measuring reduction in EZH2 protein level at 1 uM incubated for 48 hrs by Western blot analysis. Format: cell-based. The essentials: as §4

T1 sequence (Q15910 whole entry, looked up): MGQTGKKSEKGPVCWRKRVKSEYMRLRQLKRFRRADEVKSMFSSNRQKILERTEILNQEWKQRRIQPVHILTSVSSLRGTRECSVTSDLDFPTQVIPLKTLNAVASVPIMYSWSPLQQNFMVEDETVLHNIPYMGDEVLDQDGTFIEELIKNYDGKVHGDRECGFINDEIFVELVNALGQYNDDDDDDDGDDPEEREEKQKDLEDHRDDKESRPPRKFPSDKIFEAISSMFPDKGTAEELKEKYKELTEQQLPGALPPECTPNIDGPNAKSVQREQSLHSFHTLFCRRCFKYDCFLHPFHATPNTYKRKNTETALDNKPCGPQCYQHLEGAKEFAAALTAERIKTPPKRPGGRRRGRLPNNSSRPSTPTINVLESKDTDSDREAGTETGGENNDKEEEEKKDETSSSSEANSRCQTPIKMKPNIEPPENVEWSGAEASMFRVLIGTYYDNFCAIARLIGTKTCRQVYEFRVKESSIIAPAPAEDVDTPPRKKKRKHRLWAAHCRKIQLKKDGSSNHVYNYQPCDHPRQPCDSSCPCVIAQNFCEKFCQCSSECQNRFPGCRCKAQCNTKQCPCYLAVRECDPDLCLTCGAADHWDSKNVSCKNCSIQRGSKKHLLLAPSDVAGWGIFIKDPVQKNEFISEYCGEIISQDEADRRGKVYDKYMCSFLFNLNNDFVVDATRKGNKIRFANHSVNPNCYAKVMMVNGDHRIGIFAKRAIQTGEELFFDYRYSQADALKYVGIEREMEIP
T1 sequence (Q96SW2 whole entry, looked up): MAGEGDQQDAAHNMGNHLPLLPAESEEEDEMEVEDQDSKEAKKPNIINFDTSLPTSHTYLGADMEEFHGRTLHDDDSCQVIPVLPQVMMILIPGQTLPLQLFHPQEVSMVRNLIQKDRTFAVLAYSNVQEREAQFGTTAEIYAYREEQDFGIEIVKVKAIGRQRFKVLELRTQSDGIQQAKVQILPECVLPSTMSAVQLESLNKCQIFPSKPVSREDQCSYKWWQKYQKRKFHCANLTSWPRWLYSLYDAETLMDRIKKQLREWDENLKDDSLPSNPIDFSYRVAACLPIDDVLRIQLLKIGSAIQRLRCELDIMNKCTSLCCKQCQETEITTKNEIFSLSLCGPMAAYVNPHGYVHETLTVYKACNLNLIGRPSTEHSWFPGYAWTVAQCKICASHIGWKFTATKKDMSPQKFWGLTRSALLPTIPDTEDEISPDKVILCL
Sequence of Polycomb protein EED (Homo sapiens) (O75530 2-441 limits assumed): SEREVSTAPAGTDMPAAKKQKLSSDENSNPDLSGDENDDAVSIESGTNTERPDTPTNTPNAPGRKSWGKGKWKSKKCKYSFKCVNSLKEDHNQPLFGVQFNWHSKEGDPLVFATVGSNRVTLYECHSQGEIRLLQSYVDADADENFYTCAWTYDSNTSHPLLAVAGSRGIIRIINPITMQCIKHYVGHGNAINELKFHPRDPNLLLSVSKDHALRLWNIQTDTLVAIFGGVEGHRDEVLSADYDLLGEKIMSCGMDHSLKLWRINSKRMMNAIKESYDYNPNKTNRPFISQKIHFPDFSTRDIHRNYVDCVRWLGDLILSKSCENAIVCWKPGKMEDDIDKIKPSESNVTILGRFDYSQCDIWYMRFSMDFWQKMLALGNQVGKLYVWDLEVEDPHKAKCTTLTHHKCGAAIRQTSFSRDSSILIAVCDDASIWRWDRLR

`CCN(c1cc(-c2ccc(CN3CCN(CCCCCCCOc4cccc5c4C(=O)N(C4CCC(=O)NC4=O)C5=O)CC3)cc2)cc(C(=O)NCc2c(C)cc(C)[nH]c2=O)c1C)C1CCOCC1` (configuration not stated): the outcome (in assay [1]; in assay [2]; with WSUDLCL2 [3]; in assay [4]; in [10]; in assay [12]) was inactive. Further, the result (in assay [5]; with A549; in the assay with NCI-H1299; in assay [7]; in [8]; with MDA-MB-468) was Active. The result (in [11]; in the assay with WSUDLCL2 [13]; in assay [14]) was Active. The inhibition entry with WSUDLCL2 [6] was “Active”. For the same compound, the negative-log IC50 (pIC50) in the assay with WSUDLCL2 [9] is 5.43.
